Source: ChEMBL document CHEMBL3870323, “Sulfonamide chalcones: Synthesis and in vitro exploration for therapeutic potential against Brugia malayi” (Eur J Med Chem, 2016)
The source made the active and inactive calls. The calls are words filed in the database; no cut-off is given here.

Assays:
[1] = Antifilarial activity against Brugia malayi microfilariae isolated from peritoneal cavity of infected Meriones unguiculatus assessed as loss of motility at 500 uM incubated for 48 hrs by microscopy; assay type: functional
In short: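 Jird peritoneal Mf washed in RPMI 1640 with gentamycin, penicillin and streptomycin, then held 1 h at 37°C on dishes to remove exudate cells. About 300 Mf in 0.9% saline exposed to compound with shaking at 37°C, 30 min, 150 rpm. 100 Mf per well, in triplicate, then 48 h at 37°C in 5% CO2 in RPMI. Stocks were 2 mM in DMSO; vehicle control 1% DMSO. Motility scored by microscopy; mean ± SEM % loss of motility.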

[2] = Antifilarial activity against Brugia malayi microfilariae isolated from peritoneal cavity of infected Meriones unguiculatus assessed as loss of motility incubated for 48 hrs by microscopy; assay type: functional
In short: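 Jird peritoneal Mf cleaned of exudate cells by 1 h adherence at 37°C. Exposed to compound over 1–100 µM final with shaking at 37°C, 30 min, 150 rpm in 0.9% saline. Washed, plated at 100 Mf per well in RPMI, triplicate wells, then 48 h at 37°C in 5% CO2. Vehicle control 1% DMSO. Loss of motility read by microscopy; experiment repeated three times; IC50 calculated.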

Brugia malayi = test: Induction of apoptosis in Brugia malayi microfilariae isolated from peritoneal cavity of infected Meriones unguiculatus after 48 hrs by acridine orange/ethidium bromide dual staining based epifluorescence microscopy; assay type: functional
In short: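 Mf, control or treated for 48 h, washed and resuspended in cold PBS. Dye mix of 100 µg/mL AO and 100 µg/mL EB in PBS added. Viewed by epifluorescence microscopy with 480/30 nm excitation; green nuclei scored as live, orange/red as apoptotic or dead. Staurosporine was the positive control and untreated Mf the negative control.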

[3] = Cytotoxicity against human PBMC after 48 hrs by trypan blue exclusion assay; assay type: toxicity, cell-based; details: PBMC (peripheral blood mononuclear cells), read-out: LD50
In short: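 Human PBMCs came from healthy donors' venous blood by histopaque-1077 density separation. Cells were washed in RPMI 1640 with 2 mM L-glutamine and resuspended in RPMI with 10% FBS at 1x10^5 cells/ml. Trypan blue exclusion followed the procedure adapted from the microfilarial motility assay. LD50 was taken as the dose giving 50% cytotoxicity.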

Row | Structure (SMILES) | Activity [1] | IC50 [2] | Activity (Brugia malayi) | CC50 at 48 h [3]
1 | Cc1ccc(S(=O)(=O)Nc2ccc(C(=O)/C=C/c3ccc(-c4ccccc4)cc3)cc2)cc1 | 6.24% |  |  | 
2 | CS(=O)(=O)Nc1ccc(C(=O)/C=C/c2ccc([N+](=O)[O-])cc2)cc1 | 100% | 4.4 µM | Active | 188 µM
3 | Cc1ccc(S(=O)(=O)Nc2ccc(C(=O)/C=C/c3ccc(Br)cc3)cc2)cc1 | 100% | 4.6 µM | Active | 220 µM
4 | Cc1ccc(S(=O)(=O)Nc2ccc(C(=O)/C=C/c3ccccc3)cc2)cc1 | 100% | 9.7 µM | Active | 335 µM
5 | Cc1ccc(S(=O)(=O)Nc2ccc(C(=O)/C=C/c3ccc(C(C)C)cc3)cc2)cc1 | 100% | 20 µM | Active | 50 µM
6 | CN(C)c1ccc(/C=C/C(=O)c2ccc(NS(=O)(=O)c3ccccc3)cc2)cc1 | 3.75% |  |  | 
7 | Cc1ccc(/C=C/C(=O)c2ccc(NS(=O)(=O)c3ccc(C)cc3)cc2)cc1 | 100% | 8.2 µM | Active | 140 µM
8 | Cc1ccc(/C=C/C(=O)c2ccc(NS(=O)(=O)c3ccccc3)cc2)cc1 | 6.34% |  |  | 
9 | Cc1ccc(S(=O)(=O)Nc2ccc(C(=O)/C=C/c3ccccc3Br)cc2)cc1 | 3.04% |  |  | 
10 | O=C(/C=C/c1ccc(Br)cc1)c1ccc(NS(=O)(=O)c2ccccc2)cc1 | 100% | 70 µM | Active | 265 µM
11 | COc1ccc(/C=C/C(=O)c2ccc(NS(C)(=O)=O)cc2)cc1 | 100% | 60 µM | Active | 194 µM
12 | Cc1ccc(S(=O)(=O)Nc2ccc(C(=O)/C=C/c3ccccc3Cl)cc2)cc1 | 4.1% |  |  | 
13 | Cc1ccc(S(=O)(=O)Nc2ccc(C(=O)/C=C/c3ccc(O)cc3)cc2)cc1 | 100% | 82 µM | Active | 270 µM
14 | O=C(/C=C/c1ccc(F)cc1)c1ccc(NS(=O)(=O)c2ccccc2)cc1 | 100% | 4.5 µM | Active | 217 µM
15 | O=C(/C=C/c1ccccc1Br)c1ccc(NS(=O)(=O)c2ccccc2)cc1 | 13.4% |  |  | 
16 | O=C(/C=C/c1ccccc1Cl)c1ccc(NS(=O)(=O)c2ccccc2)cc1 | 33.3% |  |  | 
17 | O=C(/C=C/c1ccc(Cl)cc1)c1ccc(NS(=O)(=O)c2ccccc2)cc1 | 100% | 17 µM | Active | 177 µM
18 | O=C(/C=C/c1ccccc1)c1ccc(NS(=O)(=O)c2ccccc2)cc1 | 4.52% |  |  | 
19 | O=C(/C=C/c1ccc(Br)s1)c1ccc(NS(=O)(=O)c2ccccc2)cc1 | 9% |  |  | 
20 | Cc1ccc(S(=O)(=O)Nc2ccc(C(=O)/C=C/c3cccc(Br)c3)cc2)cc1 | 100% | 15 µM | Active | 80 µM
21 | COc1ccc(/C=C/C(=O)c2ccc(NS(=O)(=O)c3ccccc3)cc2)cc1 | 1.81% |  |  | 
22 | O=C(/C=C/c1ccc([N+](=O)[O-])cc1)c1ccc(NS(=O)(=O)c2ccccc2)cc1 | 100% |  | Active | 
23 | COc1ccc(/C=C/C(=O)c2ccc(NS(=O)(=O)c3ccc(C)cc3)cc2)cc1 | 82.7% |  |  | 
24 | Cc1ccc(S(=O)(=O)Nc2ccc(C(=O)/C=C/c3ccc(Cl)cc3)cc2)cc1 | 1.58% |  |  | 
25 | O=C(/C=C/c1ccc(O)cc1)c1ccc(NS(=O)(=O)c2ccccc2)cc1 | 5.2% |  |  | 
26 | CS(=O)(=O)Nc1ccc(C(=O)/C=C/c2ccccc2)cc1 | 100% | 32 µM | Active | 134 µM
27 | O=C(/C=C/c1ccco1)c1ccc(NS(=O)(=O)c2ccccc2)cc1 | 8.11% |  |  | 
